Values after ≈ are worked out from the molar mass of the structure shown.
Assays:
HCT-116 = experiment: Antiproliferative activity against human HCT116 cells after 72 hrs; format: functional
[1] = biological target: Voltage-gated inwardly rectifying potassium channel KCNH2 (Homo sapiens, UniProt Q12809); experiment: Inhibition of human ERG
[2] = Log D at pH 7 by HPLC; format: physicochemical; conditions: buffer
[3] = biological target: Histone deacetylase 3 (Homo sapiens) (UniProt O15379); experiment: Inhibition of HDAC3
[4] = biological target: Histone deacetylase 4 (Homo sapiens) (UniProt P56524); experiment: Inhibition of HDAC4
[5] = biological target: Histone deacetylase 5 (Homo sapiens) (UniProt Q9UQL6); experiment: Inhibition of HDAC5
[6] = biological target: T1, Protein deacetylase HDAC6 (Homo sapiens) (UniProt Q9UBN7); experiment: Inhibition of HDAC6
T1 sequence (whole entry): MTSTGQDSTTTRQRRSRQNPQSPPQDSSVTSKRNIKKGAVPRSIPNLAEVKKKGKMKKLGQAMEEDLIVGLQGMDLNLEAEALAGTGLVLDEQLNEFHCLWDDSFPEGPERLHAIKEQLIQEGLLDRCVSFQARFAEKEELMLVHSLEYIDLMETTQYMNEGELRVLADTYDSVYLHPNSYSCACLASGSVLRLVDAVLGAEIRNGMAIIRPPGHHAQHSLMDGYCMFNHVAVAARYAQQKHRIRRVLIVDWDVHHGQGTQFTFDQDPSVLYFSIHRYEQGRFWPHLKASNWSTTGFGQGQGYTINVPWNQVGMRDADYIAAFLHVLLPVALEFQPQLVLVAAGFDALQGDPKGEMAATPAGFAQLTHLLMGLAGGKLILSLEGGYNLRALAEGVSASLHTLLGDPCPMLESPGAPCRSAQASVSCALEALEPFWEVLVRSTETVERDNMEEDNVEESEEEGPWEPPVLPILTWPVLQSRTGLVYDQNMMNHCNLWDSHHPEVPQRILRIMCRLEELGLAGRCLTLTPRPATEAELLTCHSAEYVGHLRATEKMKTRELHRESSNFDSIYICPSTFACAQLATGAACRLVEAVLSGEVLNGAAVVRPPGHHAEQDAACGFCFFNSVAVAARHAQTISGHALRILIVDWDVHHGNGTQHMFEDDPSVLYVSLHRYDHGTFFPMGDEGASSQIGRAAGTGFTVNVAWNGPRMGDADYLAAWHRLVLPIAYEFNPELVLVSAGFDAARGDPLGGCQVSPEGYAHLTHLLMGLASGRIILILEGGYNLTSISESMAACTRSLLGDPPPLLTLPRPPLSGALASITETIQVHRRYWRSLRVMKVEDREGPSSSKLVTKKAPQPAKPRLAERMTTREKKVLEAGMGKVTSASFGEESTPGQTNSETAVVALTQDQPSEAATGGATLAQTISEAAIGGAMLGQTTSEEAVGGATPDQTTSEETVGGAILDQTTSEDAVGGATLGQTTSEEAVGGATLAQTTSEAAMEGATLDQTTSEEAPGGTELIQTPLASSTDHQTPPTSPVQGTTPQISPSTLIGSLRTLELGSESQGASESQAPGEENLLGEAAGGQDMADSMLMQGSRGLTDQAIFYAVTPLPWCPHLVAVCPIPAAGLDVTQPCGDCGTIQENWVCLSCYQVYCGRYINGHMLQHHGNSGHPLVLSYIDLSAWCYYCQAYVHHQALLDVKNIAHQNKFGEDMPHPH

[7] = biological target: T2, Histone deacetylase 7 (Homo sapiens) (UniProt Q8WUI4); experiment: Inhibition of HDAC7
T2 sequence (whole entry): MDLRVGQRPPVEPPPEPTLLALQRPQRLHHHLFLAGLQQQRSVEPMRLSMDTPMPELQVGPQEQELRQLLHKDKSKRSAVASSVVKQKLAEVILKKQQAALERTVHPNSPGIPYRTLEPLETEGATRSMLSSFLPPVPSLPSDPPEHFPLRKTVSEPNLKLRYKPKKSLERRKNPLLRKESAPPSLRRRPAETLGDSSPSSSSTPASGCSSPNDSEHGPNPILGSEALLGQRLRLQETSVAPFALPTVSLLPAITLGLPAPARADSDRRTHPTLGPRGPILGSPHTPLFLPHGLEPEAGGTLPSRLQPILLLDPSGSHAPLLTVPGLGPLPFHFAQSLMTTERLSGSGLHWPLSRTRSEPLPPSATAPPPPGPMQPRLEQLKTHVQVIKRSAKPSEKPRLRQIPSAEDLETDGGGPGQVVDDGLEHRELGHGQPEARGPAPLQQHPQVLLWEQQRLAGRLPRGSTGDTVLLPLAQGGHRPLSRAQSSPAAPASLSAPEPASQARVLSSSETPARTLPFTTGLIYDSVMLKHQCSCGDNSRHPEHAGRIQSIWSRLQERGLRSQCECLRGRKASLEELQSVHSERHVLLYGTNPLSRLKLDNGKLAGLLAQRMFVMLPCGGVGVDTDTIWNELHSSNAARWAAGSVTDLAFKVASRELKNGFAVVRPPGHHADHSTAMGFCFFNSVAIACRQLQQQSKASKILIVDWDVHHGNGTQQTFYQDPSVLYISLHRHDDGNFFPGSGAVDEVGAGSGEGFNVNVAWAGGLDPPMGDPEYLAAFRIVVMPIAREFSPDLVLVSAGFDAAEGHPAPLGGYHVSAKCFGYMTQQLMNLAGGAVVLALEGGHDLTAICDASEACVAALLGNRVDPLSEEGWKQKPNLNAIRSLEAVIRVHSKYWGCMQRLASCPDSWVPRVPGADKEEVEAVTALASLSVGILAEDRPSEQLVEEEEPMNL

[8] = biological target: T3, Histone deacetylase 8 (Homo sapiens) (UniProt Q9BY41); experiment: Inhibition of HDAC8
T3 sequence (whole entry): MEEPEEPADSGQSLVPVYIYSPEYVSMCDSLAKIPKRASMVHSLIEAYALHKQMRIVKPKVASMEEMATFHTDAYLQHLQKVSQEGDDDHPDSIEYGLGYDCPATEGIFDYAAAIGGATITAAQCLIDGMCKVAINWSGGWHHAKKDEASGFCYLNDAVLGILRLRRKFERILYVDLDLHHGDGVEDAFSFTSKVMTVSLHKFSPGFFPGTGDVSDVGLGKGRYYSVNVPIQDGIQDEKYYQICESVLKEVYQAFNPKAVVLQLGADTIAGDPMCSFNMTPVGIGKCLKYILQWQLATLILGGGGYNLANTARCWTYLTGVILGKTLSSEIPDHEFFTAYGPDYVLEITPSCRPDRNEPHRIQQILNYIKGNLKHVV

[9] = biological target: T4, Histone deacetylase 11 (Homo sapiens) (UniProt Q96DB2); experiment: Inhibition of HDAC11
T4 sequence (whole entry): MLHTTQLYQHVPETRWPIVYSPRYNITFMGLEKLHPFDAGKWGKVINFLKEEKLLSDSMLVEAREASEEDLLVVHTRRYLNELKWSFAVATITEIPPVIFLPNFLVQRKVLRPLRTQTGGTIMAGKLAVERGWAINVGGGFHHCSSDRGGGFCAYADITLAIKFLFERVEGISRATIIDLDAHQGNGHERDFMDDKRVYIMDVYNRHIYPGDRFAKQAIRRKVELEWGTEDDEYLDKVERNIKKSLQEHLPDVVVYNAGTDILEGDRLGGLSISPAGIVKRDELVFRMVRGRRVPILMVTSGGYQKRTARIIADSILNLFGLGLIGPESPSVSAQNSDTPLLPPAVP

[10] = Selectivity for HDAC1 over HDAC2
[11] = Selectivity for HDAC1 over HDAC3
[12] = Selectivity for HDAC1 over HDAC4
[13] = Selectivity for HDAC1 over HDAC5
[14] = Selectivity for HDAC1 over HDAC6
[15] = Selectivity for HDAC1 over HDAC7
[16] = Selectivity for HDAC1 over HDAC8
[17] = Selectivity for HDAC1 over HDAC11
[18] = Clearance in rat at 2 mg/kg, iv and 4 mg/kg, po; format: ADME, organism-based; conditions: in vivo
[19] = Volume of distribution at steady state in rat at 2 mg/kg, iv and 4 mg/kg, po; format: ADME, organism-based; conditions: in vivo, read-out: Vdss
[20] = Half life in rat at 2 mg/kg, iv and 4 mg/kg, po; format: ADME, organism-based; conditions: in vivo
[21] = Bioavailability in rat at 4 mg/kg, po; format: ADME, organism-based; conditions: in vivo
[22] = Clearance in dog at 0.5 mg/kg, iv and 1 mg/kg, po; format: ADME, organism-based, Canis lupus familiaris; conditions: in vivo
[23] = Volume of distribution at steady state in dog at 0.5 mg/kg, iv and 1 mg/kg, po; format: ADME, organism-based, Canis lupus familiaris; conditions: in vivo, read-out: Vdss
[24] = Half life in dog at 0.5 mg/kg, iv and 1 mg/kg, po; format: ADME, organism-based, Canis lupus familiaris; conditions: in vivo
[25] = Bioavailability in dog at 1 mg/kg, po; format: ADME, organism-based, Canis lupus familiaris; conditions: in vivo
[26] = Clearance in rhesus monkey at 0.5 mg/kg, iv and 1 mg/kg, po; format: ADME, organism-based, Macaca mulatta; conditions: in vivo
[27] = Volume of distribution at steady state in rhesus monkey at 0.5 mg/kg, iv and 1 mg/kg, po; format: ADME, organism-based, Macaca mulatta; conditions: in vivo, read-out: Vdss
[28] = Half life in rhesus monkey at 0.5 mg/kg, iv and 1 mg/kg, po; format: ADME, organism-based, Macaca mulatta; conditions: in vivo
[29] = Bioavailability in rhesus monkey at 1 mg/kg, po; format: ADME, organism-based, Macaca mulatta; conditions: in vivo
[30] = Drug level in HCT116 cells xenografted mouse plasma at 65 mg/kg, ip qd after 2 hrs on day 21; format: ADME, organism-based, HCT-116; parameters: dose 65 mg/kg, route intraperitoneal
In short: (§1)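 Mice bearing HCT116 xenografts were dosed ip in a 21-day study at 50, 65 and 80 mg/kg alongside vehicle. Plasma drug levels were measured 2, 4 and 24 h post-dose.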

[31] = Drug level in HCT116 cells xenografted mouse plasma at 65 mg/kg, ip qd after 4 hrs on day 21; format: ADME, organism-based, HCT-116; parameters: dose 65 mg/kg, route intraperitoneal; in short: as §1
[32] = Drug level in HCT116 cells xenografted mouse plasma at 65 mg/kg, ip qd after 24 hrs on day 21; format: ADME, organism-based, HCT-116; parameters: dose 65 mg/kg, route intraperitoneal; in short: as §1
[33] = Aqueous solubility at pH 7 by HPLC; format: physicochemical; conditions: buffer
In short: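 A 200 µM sample in PBS-buffered water at pH 7 was agitated 24 h at room temperature and then filtered. A 100 µM reference was fully dissolved in MeOH:MeCN:DMSO (8:1:1). Both were run by the same high-throughput HPLC method, and the peak areas were compared to give the dissolved concentration. The assay caps at 200 µM.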

[34] = Drug level in HCT116 cells xenografted mouse plasma at ip qd after 2 hrs on day 21
[35] = Drug level in HCT116 cells xenografted mouse plasma at ip qd after 4 hrs on day 21
[36] = Drug level in HCT116 cells xenografted mouse plasma at ip qd after 24 hrs on day 21

Histone deacetylase 4 (Homo sapiens), sequence (P56524 whole entry): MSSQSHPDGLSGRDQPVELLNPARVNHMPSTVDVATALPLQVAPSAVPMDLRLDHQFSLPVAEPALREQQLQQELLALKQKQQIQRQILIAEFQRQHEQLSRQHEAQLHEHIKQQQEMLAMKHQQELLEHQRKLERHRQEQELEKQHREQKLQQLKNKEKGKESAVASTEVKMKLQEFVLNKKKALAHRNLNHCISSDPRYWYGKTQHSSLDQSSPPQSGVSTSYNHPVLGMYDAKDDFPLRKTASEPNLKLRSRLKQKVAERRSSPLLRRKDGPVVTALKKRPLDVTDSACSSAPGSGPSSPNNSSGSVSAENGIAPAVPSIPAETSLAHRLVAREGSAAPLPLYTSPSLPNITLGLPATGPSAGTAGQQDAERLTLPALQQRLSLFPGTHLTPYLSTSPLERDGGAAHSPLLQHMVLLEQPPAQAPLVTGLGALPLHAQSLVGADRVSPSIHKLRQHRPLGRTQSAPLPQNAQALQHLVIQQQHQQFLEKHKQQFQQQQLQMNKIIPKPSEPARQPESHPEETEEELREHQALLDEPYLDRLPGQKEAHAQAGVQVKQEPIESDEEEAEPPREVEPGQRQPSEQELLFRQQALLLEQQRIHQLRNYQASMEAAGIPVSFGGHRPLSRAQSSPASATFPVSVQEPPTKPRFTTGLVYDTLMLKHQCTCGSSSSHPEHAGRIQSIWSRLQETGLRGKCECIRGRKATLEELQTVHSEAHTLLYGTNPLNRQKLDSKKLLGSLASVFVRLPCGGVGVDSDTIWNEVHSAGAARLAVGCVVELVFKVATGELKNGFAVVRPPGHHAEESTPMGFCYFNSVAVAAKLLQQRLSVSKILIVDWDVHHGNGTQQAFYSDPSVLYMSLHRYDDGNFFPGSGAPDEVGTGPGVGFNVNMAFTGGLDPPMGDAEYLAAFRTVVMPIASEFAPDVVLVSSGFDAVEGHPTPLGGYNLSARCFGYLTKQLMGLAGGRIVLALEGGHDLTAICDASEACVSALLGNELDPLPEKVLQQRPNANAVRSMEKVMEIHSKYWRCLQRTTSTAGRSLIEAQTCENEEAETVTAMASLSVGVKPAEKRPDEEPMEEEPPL
Voltage-gated inwardly rectifying potassium channel KCNH2, sequence (Q12809 whole entry): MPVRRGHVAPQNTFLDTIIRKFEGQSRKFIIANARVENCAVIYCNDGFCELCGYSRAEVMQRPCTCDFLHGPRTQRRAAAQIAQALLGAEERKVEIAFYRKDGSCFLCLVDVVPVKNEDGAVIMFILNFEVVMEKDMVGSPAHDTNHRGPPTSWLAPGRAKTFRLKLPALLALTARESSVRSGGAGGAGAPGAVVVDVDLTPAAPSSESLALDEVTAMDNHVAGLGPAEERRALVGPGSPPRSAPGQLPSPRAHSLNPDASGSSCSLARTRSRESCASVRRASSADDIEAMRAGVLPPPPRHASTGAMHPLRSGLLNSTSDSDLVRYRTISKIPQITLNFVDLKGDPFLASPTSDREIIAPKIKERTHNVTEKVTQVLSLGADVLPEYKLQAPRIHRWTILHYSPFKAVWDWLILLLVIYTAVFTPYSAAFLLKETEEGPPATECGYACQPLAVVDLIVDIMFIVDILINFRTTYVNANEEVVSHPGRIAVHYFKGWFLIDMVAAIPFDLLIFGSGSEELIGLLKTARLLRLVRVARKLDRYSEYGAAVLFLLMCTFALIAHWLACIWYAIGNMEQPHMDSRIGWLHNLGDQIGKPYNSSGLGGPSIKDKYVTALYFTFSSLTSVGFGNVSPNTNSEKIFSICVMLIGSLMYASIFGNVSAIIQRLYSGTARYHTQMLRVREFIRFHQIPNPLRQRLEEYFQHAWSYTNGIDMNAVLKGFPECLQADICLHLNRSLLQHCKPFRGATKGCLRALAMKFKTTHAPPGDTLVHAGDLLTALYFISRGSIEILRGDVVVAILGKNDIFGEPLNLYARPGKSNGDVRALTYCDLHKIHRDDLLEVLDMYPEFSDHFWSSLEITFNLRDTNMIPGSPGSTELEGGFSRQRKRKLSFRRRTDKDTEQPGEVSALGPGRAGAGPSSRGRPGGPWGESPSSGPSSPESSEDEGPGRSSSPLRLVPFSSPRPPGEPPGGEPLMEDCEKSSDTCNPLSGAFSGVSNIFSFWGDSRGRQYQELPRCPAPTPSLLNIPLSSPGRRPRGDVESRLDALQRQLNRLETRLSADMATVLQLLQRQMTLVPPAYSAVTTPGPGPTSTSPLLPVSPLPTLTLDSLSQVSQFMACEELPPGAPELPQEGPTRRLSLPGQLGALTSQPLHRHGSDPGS
Histone deacetylase 3 (Homo sapiens), sequence (O15379 whole entry): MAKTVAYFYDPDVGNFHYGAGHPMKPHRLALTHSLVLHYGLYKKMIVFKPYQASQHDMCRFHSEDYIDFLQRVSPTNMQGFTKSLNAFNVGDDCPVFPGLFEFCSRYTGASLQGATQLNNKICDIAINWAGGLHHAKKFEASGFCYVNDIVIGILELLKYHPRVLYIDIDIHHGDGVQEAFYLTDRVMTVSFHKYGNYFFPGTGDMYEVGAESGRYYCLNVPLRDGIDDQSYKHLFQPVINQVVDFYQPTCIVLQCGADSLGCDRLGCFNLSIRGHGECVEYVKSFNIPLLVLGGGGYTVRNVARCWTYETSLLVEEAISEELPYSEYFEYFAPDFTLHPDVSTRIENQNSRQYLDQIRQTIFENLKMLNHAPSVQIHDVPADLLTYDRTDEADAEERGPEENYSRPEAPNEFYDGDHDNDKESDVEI
Histone deacetylase 5 (Homo sapiens), sequence (Q9UQL6 whole entry): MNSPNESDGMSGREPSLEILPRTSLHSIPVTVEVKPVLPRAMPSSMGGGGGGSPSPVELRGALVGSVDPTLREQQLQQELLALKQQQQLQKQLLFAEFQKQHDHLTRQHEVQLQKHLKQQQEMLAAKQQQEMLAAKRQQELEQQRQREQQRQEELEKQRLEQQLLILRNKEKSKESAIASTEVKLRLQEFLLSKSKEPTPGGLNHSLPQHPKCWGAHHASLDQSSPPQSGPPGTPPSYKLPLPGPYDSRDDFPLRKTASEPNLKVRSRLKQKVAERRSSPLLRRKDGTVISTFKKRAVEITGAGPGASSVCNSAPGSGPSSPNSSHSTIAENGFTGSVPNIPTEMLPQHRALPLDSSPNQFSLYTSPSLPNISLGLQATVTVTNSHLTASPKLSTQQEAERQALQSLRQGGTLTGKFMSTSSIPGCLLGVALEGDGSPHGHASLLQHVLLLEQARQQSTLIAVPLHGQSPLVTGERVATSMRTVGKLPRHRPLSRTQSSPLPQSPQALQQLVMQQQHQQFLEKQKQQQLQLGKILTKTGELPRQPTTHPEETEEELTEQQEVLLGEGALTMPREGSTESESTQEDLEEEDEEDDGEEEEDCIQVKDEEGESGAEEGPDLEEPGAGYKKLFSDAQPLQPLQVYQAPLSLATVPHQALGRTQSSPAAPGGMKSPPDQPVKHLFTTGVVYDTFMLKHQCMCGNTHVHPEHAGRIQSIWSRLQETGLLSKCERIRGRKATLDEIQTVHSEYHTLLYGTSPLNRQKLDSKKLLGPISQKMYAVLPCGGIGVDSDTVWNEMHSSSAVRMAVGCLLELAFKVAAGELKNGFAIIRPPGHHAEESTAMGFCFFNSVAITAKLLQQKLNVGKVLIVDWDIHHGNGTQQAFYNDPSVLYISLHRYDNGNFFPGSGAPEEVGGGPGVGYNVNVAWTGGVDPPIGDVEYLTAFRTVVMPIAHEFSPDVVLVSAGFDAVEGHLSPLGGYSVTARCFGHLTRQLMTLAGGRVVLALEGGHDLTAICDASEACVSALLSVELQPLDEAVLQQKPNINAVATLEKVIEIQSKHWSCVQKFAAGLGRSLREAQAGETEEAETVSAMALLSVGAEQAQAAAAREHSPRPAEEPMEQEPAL

## NC(=O)[C@H](N)Cc1ccc(C(=O)Nc2cc(-c3cccs3)ccc2N)cc1
HCT-116
  Activity: 390 nM

## CNC(=O)C(NC(=O)OC)c1ccc(C(=O)Nc2cc(-c3cccs3)ccc2N)cc1 (stereo not given)
HCT-116
  Activity: 410 nM

## CCOC(=O)C(N)c1ccc(C(=O)Nc2cc(-c3cccs3)ccc2N)cc1 (stereo not given)
HCT-116
  Activity: 1100 nM
[1]
  IC50: 5.7 µM

## CNC(=O)C(NS(C)(=O)=O)c1ccc(C(=O)Nc2cc(-c3cccs3)ccc2N)cc1 (stereo not given)
HCT-116
  Activity: 780 nM

## CNC(=O)NC(C(=O)NC)c1ccc(C(=O)Nc2cc(-c3cccs3)ccc2N)cc1 (stereo not given)
HCT-116
  Activity: 960 nM

## CNC(=O)C(N)c1ccc(C(=O)Nc2cc(-c3cccs3)ccc2N)cc1 (stereo not given)
[2]
  logD: 1.57
HCT-116
  Activity: 450 nM
[3]
  Activity: 3.4 µM
[4]
  Activity: > 50 µM
[5]
  Activity: > 50 µM
[6]
  Activity: > 50 µM
[7]
  Activity: > 50 µM
[8]
  Activity: 35 µM
[9]
  Activity: 3.6 µM
[10]
  Selectivity ratio: 13
[11]
  Selectivity ratio: 340
[12]
  Selectivity ratio: > 5000
[13]
  Selectivity ratio: > 5000
[14]
  Selectivity ratio: > 5000
[15]
  Selectivity ratio: > 5000
[16]
  Selectivity ratio: 3500
[17]
  Selectivity ratio: 360
[18]
  clearance: 38 mL/min/kg
[19]
  Vd: 7.6 L/kg
[20]
  half-life: 5.9 h
[21]
  bioavailability: 27%
[22]
  clearance: 11 mL/min/kg
[23]
  Vd: 3.2 L/kg
[24]
  half-life: 5.4 h
[25]
  bioavailability: 17%
[26]
  clearance: 16 mL/min/kg
[27]
  Vd: 1.6 L/kg
[28]
  half-life: 1.6 h
[29]
  bioavailability: 5%
[30]
  concentration at 2 h: 28.6 µM
[31]
  concentration at 4 h: 10 µM
[32]
  concentration at 24 h: 0.02 µM
[33]
  solubility: 185 µM (≈ 70.4 µg/mL)
[34]
  concentration at 2 h: 17.9 µM
[35]
  concentration at 4 h: 4.1 µM
[36]
  concentration at 24 h: 0.01 µM

## NC(=O)[C@H](N)c1ccc(C(=O)Nc2cc(-c3cccs3)ccc2N)cc1
HCT-116
  Activity: 350 nM

## CNC(=O)C(NC(C)=O)c1ccc(C(=O)Nc2cc(-c3cccs3)ccc2N)cc1 (stereo not given)
HCT-116
  Activity: 620 nM

## Nc1ccc(-c2cccs2)cc1NC(=O)c1ccc(C(N)C(=O)O)cc1 (stereo not given)
HCT-116
  Activity: >20000 nM

Source: ChEMBL document CHEMBL1142361, “Phenylglycine and phenylalanine derivatives as potent and selective HDAC1 inhibitors (SHI-1)” (Bioorg Med Chem Lett, 2008)
